Data as given in ChEMBL document CHEMBL4828729, “MSBA-S - A pentacyclic sulfamate as a new option for radiotherapy of human breast cancer cells” (Eur J Med Chem, 2021).
Active and inactive are the calls of the source.

Key:
BT-20 = test: Cytotoxicity against human BT-20 cells assessed as reduction in cell viability measured after 96 hrs by SRB assay; format: functional, cell-based; settings: BT-20, 96 h
How it was run: (§1)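 Compounds were prepared as 20 mM DMSO stocks and applied 24 h after seeding in 96-well plates at 1-100 (so in the source) for 96 h under standard conditions. Cells were fixed with 10% trichloroacetic acid, stained with 0.4% SRB, washed with 1% acetic acid and dissolved in 20 mM Tris base. Absorbance was read at 540 nm. IC50 is the half-maximal inhibitory concentration, with a cut-off of 50. Mean ± SD of at least three independent experiments.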

MCF7 = test: Cytotoxicity against human MCF7 cells assessed as reduction in cell viability measured after 96 hrs by SRB assay; format: functional, cell-based; settings: MCF7, 96 h; how it was run: as §1
Hs-578T [1] = test: Cytotoxicity against human Hs-578T cells assessed as reduction in cell viability measured after 96 hrs by SRB assay; format: functional, cell-based; how it was run: as §1
MDA-MB-231 [2] = test: Cytotoxicity against human MDA-MB-231 cells assessed as reduction in cell viability measured after 96 hrs by SRB assay; format: functional, cell-based; settings: MDA-MB-231, 96 h; how it was run: as §1
MDA-MB-231 [3] = test: Anticlonogenic activity against human MDA-MB-231 cells assessed as clonogenic survival rate at 40 uM measured after 24 hrs by giemsa staining based survival assay relative to control; format: functional; settings: read-out: INH
How it was run: (§2)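 Cells seeded in 6-well plates and treated 24 h after seeding for 24 h. They were then trypsinized, counted and reseeded at 300 or 600 cells per 75 cm² flask. Colonies grew for about 12-14 days before paraformaldehyde fixation and 10% Giemsa staining. Only colonies of more than about 50 cells were scored for surviving fraction relative to control. Mean +SD of three independent experiments.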

Hs-578T [4] = test: Induction of apoptosis in human Hs-578T cells assessed as nuclei shrinkage at 40 uM measured after 72 hrs by DAPI staining based fluorescence microscopy relative to control; format: functional
How it was run: (§3)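 After 72 h treatment under standard conditions, cells were trypsinized and pelleted together with the culture supernatant. They were resuspended in PBS, fixed in 70% ethanol, cytospun onto slides and stained with DAPI for 5 min. Apoptotic cells were scored by nuclear shrinkage. Mean +SD of three independent experiments.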

Hs-578T [5] = test: Anticlonogenic activity against human Hs-578T cells assessed as clonogenic survival rate at 40 uM measured after 24 hrs by giemsa staining based survival assay relative to control; format: functional; how it was run: as §2
Hs-578T [6] = test: Induction of apoptosis in human Hs-578T cells assessed as nuclei shrinkage at 20 uM measured after 72 hrs by DAPI staining based fluorescence microscopy relative to control; format: functional; how it was run: as §3
MDA-MB-231 [7] = test: Antimigratory activity against human MDA-MB-231 cells assessed as inhibition of cell migration measured by wound healing assay relative to control; format: functional
[8] = test system: MDA-MB-231 (Homo sapiens); test: Antimigratory activity against human MDA-MB-231 cells assessed as inhibition of cell migration measured by wound healing assay
Hs-578T [9] = test: Induction of apoptosis in human Hs-578T cells assessed as necrotic cells at 10 uM measured after 24 hrs by Annexin V/propidium iodide staining based flow cytometry relative to control; format: functional
How it was run: (§4)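 Cells were seeded in 6-well plates, grown 24 h and then treated for 24 h. They were resuspended in binding buffer (10 mM HEPES/NaOH, 140 mM NaCl, 5 mM CaCl₂, pH 7.4) and stained for 15 min with propidium iodide and/or Annexin V. Flow cytometry classified vital (Q3), necrotic (Q1), late apoptotic (Q2) and apoptotic (Q4) populations.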

MDA-MB-231 [10] = test: Induction of apoptosis in human MDA-MB-231 cells assessed as early apoptotic cells at 10 uM measured after 24 hrs by Annexin V/propidium iodide staining based flow cytometry relative to control; format: functional; how it was run: as §4
Hs-578T [11] = test: Anticlonogenic activity against human Hs-578T cells assessed as clonogenic survival rate at 10 uM measured after 24 hrs by giemsa staining based survival assay relative to control; format: functional; how it was run: as §2
MDA-MB-231 [12] = test: Induction of apoptosis in human MDA-MB-231 cells assessed as nuclei shrinkage at 10 uM measured after 72 hrs by DAPI staining based fluorescence microscopy relative to control; format: functional; how it was run: as §3
MDA-MB-231 [13] = test: Induction of apoptosis in human MDA-MB-231 cells assessed as increase in ROS production at 20 uM measured after 24 hrs by CM-H2DCFDA staining based flow cytometry analysis relative to control; format: functional; settings: dose 5 µM, in the assay text read “at 5 uM” for “at 20 uM”
How it was run: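 Cells were plated in 6-well plates for 24 h, then treated for 24 h. They were loaded with 0.5 CM-H2DCFDA in PBS with CaCl₂/MgCl₂ for 30 min at 37 °C, washed, exposed to trypsin-EDTA (0.5%) for 3 min at 37 °C and detached with PBS. Fluorescence from dye conversion to chloromethyl-dichlorofluorescein was measured by flow cytometry. Values are fold change versus DMSO-treated cells.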

Hs-578T [14] = test: Induction of apoptosis in human Hs-578T cells assessed as nuclei shrinkage at 10 uM measured after 72 hrs by DAPI staining based fluorescence microscopy relative to control; format: functional; how it was run: as §3
MDA-MB-231 [15] = test: Radiosensitization activity in human MDA-MB-231 cells assessed as ratio of DMSO treated surviving fraction to compound treated surviving fraction at 5 uM pre-incubated for 24 hrs prior to irradiation and measured by giemsa staining based assay; format: functional
How it was run: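 Cells were incubated for 24 h with 5 (so in the source) compound, then irradiated with 6, 10 or 14 Gy. Colonies of more than about 50 cells were counted after about 12-14 days with Giemsa staining and normalized to unirradiated controls. DMF is the surviving fraction of DMSO control cells divided by that of treated cells, reported at 10% survival.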

MDA-MB-231 [16] = test: Induction of apoptosis in human MDA-MB-231 cells assessed as necrotic cells at 10 uM measured after 24 hrs by Annexin V/propidium iodide staining based flow cytometry relative to control; format: functional; how it was run: as §4
MDA-MB-231 [17] = test: Induction of apoptosis in human MDA-MB-231 cells assessed as late apoptotic cells at 10 uM measured after 24 hrs by Annexin V/propidium iodide staining based flow cytometry relative to control; format: functional; how it was run: as §4
Hs-578T [18] = test: Induction of apoptosis in human Hs-578T cells assessed as early apoptotic cells at 10 uM measured after 24 hrs by Annexin V/propidium iodide staining based flow cytometry relative to control; format: functional; how it was run: as §4
Hs-578T [19] = test: Induction of apoptosis in human Hs-578T cells assessed as late apoptotic cells at 10 uM measured after 24 hrs by Annexin V/propidium iodide staining based flow cytometry relative to control; format: functional; how it was run: as §4
MDA-MB-231 [20] = test: Anticlonogenic activity against human MDA-MB-231 cells assessed as clonogenic survival rate at 10 uM measured after 24 hrs by giemsa staining based survival assay relative to control; format: functional; how it was run: as §2
MDA-MB-231 [21] = test: Induction of apoptosis in human MDA-MB-231 cells assessed as nuclei shrinkage at 40 uM measured after 72 hrs by DAPI staining based fluorescence microscopy relative to control; format: functional; how it was run: as §3

Structure (SMILES) | IC50 (BT-20) [µM] | IC50 (MCF7) [µM] | IC50 (Hs-578T [1]) [µM] | IC50 (MDA-MB-231 [2]) [µM] | clonogenic survival relative to control at 40 µM (MDA-MB-231 [3]) [%] | Activity (Hs-578T [4]) [%] | inhibition at 40 µM (Hs-578T [5]) [%] | other results
CC1(C)CC[C@]2(C(=O)NCc3ccccc3)CC[C@]3(C)C(=CC[C@@H]4[C@@]5(C)CC[C@H](OS(N)(=O)=O)C(C)(C)[C@@H]5CC[C@]43C)[C@@H]2C1 | 16.2 | > 50 | 15.8 | > 50 | 80.6 | 3.5 | 73.1 | –
C[C@H]1[C@H](C)CC[C@]2(C(=O)NCc3ccccc3)CC[C@]3(C)C(=CC[C@@H]4[C@@]5(C)CC[C@H](OS(N)(=O)=O)C(C)(C)[C@@H]5CC[C@]43C)[C@H]12 | 16.2 | – | – | – | 80.6 | – | 73.1 | Activity (Hs-578T [6]): 3.5%
CC1(C)CC[C@]2(C(=O)O)CC[C@]3(C)C(=CC[C@@H]4[C@@]5(C)CC[C@H](O)C(C)(C)[C@@H]5CC[C@]43C)[C@@H]2C1 | – | – | – | – | – | – | – | inhibition (MDA-MB-231 [7]): inactive
C=C(C)[C@@H]1CC[C@]2(C(=O)O)CC[C@]3(C)[C@H](CC[C@@H]4[C@@]5(C)CC[C@H](O)C(C)(C)[C@@H]5CC[C@]43C)[C@@H]12 | – | – | – | – | – | – | – | inhibition (MDA-MB-231 [7]): Active; inhibition [8]: Active
CC1(C)CC[C@]2(C(=O)NCc3ccccc3)CC[C@]3(C)C(=CC[C@@H]4[C@@]5(C)C[C@@H](OS(N)(=O)=O)[C@H](OS(N)(=O)=O)C(C)(C)[C@@H]5CC[C@]43C)[C@@H]2C1 | 5.8 | 4.9 | 3.8 | 3.7 | – | – | – | Activity (Hs-578T [9]): 2.6%; Activity (MDA-MB-231 [10]): 7.4%; inhibition at 10 µM (Hs-578T [11]): 16.5%; Activity (MDA-MB-231 [12]): 8.9%; fold change (FC) (MDA-MB-231 [13]): 5.7; Activity (Hs-578T [14]): 22.1%; Ratio (MDA-MB-231 [15]): 1.14; Activity (MDA-MB-231 [16]): 1.6%; Activity (MDA-MB-231 [17]): 18.4%; Activity (Hs-578T [18]): 8.7%; Activity (Hs-578T [19]): 44.4%; inhibition at 10 µM (MDA-MB-231 [20]): 42.1%
C=C(C)[C@@H]1CC[C@]2(C(=O)NCc3ccccc3)CC[C@]3(C)[C@H](CC[C@@H]4[C@@]5(C)CC[C@H](OS(N)(=O)=O)C(C)(C)[C@@H]5CC[C@]43C)[C@@H]12 | 16.2 | 7.5 | 18.8 | 15.2 | 80.6 | 3.5 | 73.1 | Activity (MDA-MB-231 [21]): 2.1%
CC(=O)[C@@H]1CC[C@]2(C(=O)NCc3ccccc3)CC[C@]3(C)[C@H](CC[C@@H]4[C@@]5(C)CC[C@H](OS(N)(=O)=O)C(C)(C)[C@@H]5CC[C@]43C)[C@@H]12 | 32 | 9.3 | 16.9 | > 50 | 80.6 | 3.5 | 73.1 | Activity (MDA-MB-231 [21]): 2.1%
